Screening results: PubChem, several laboratories
Only some compounds are listed: those with a hit (about 1.1% of all), similar ones and a draw of the others.
Rin1-Abl PPI inh = blocks binding of human Rin1 to Abl; P00519+Q13671; TR-FRET Rin1/Abl binding, biochemical; inhibition, % at 7.35 µM; 360,000 compounds, 0.4% hits; in the data active means inhibition above about 5%, passing the limit was not always enough
ERp5 block = ERp5 (human) disulfide isomerase inhibition; inhibition, % at 9.99 µM; 350,000 compounds, 0.05% hits; ERp5 insulin aggregation, absorbance 650 nm, 90 min; AID 651711;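 active means mean replicate inhibition above about 25%, with every replicate also reaching it, limit read from the data, passing the limit was not always enough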
Target sequence (Q15084 whole entry, looked up): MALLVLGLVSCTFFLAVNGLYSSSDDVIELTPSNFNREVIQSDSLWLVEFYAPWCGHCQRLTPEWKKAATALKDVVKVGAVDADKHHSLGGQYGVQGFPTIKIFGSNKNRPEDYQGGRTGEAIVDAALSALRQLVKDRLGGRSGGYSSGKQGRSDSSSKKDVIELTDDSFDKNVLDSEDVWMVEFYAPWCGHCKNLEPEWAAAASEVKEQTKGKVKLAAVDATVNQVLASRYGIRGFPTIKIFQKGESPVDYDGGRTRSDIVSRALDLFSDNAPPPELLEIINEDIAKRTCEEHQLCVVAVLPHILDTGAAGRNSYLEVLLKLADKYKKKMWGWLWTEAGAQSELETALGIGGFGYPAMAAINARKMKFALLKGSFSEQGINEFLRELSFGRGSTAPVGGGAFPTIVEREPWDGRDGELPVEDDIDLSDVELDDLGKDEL
PDI turbidity = blocks human protein disulfide isomerase activity. P07237. PDI insulin aggregation turbidity, A650, 90 min. inhibition, % at 10 µM. 350,000 compounds, 0.052% hits;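 active means mean inhibition across replicates of 30% or more, whatever share of single replicates reach that level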
CAL PDZ FP-1 = inhibitors of human CAL PDZ peptide binding. 330,000 compounds, 0.02% hits. purified CAL PDZ, TMR-peptide fluorescence polarization, 1 h. inhibition, % at 20 µM;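 active means highest replicate inhibition of at least 40%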;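 further: plate controls were DMSO neutral control wells for no effect and unlabeled competitor peptide control wells for full effect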
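Material: tagged CAL PDZ protein CerCALP, purified; buffer or medium: sodium phosphate/NaCl buffer pH 7.4 with TCEP, IgG, Thesit; also added: fluorescent TMR peptide probe; schedule: 1 h incubation at room temperature before polarization reading; technique: fluorescence polarization from S- and P-plane intensities, G-factor corrected; control set: unlabelled peptide and DMSO controls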
ERAP1 HTS inh = ERAP1 (human) enzyme inhibition; recombinant ERAP1, Leu-AMC fluorescence, 60 min; 340,000 compounds, 0.15% hits; Q9NZ08; inhibition, % at 10.7 µM;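 active means mean replicate inhibition of at least 30%, or all replicates individually reaching that 30% level; inactive means mean below 30% and not every replicate reaching it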;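 further: 0% = neutral control wells and 100% = L-leucinethiol positive control wells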
CAL PDZ FP-2 = CAL PDZ (human) peptide binding inhibition; Q9HD26; purified CAL PDZ, TMR-peptide fluorescence polarization, 1 h; inhibition, % at 24.9 µM; 300,000 compounds, 0.92% hits; AID 602252;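 active means mean inhibition of at least 30% with at least half of replicates also reaching 30%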;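 further: 0% = DMSO neutral control and 100% = excess unlabeled competitor peptide PRC23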
Numbers without * were called inactive; x = no result given.

SMILES | Rin1-Abl PPI inh | ERp5 block | PDI turbidity | CAL PDZ FP-1 | ERAP1 HTS inh | CAL PDZ FP-2
CCCNC(=O)C[C@@H]1C[C@H]2c3cc(NC(=O)CC4CC4)ccc3O[C@H]2[C@@H](CO)O1 | x | -2.2 | x | x | -0.3 | x
CC1(C)Cc2c(c(N3CCOCC3)nc3sc4c(NCCN)ncnc4c23)CO1 | 1.2 | 1.0 | 2.5 | -0.6 | 2.3 | -3.4
CN(C)C(=O)[C@@H]1[C@@H](CO)[C@@H]2Cn3c(ccc(-c4ccccc4F)c3=O)[C@H]1N2C(=O)c1ccncc1 | x | 3.5 | x | x | 2.0 | x
Cc1cnc(NC(=O)NCC2CCCC(CNC(=O)Nc3ncc(C)s3)C2)s1 (centres undefined) | -2.5 | 2.2 | 0.3 | -1.0 | -2.3 | 67.4*
COc1ccccc1CNC(=O)CC1Sc2ccccc2NC1=O (centres undefined) | -1.6 | 2.8 | -12.3 | -0.3 | 2.0 | 62.2*
CO[C@H]1CN(C)C(=O)c2ccc(NC(=O)c3nc4ccccc4s3)cc2OC[C@H](C)N(Cc2ccncc2)C[C@H]1C | x | 9.7 | x | x | -2.7 | x
Cc1c(O)ccc(/C=N/Nc2ncccc2[N+](=O)[O-])c1O | -2.1 | 1.1 | -2.0 | 0.5 | 1.0 | -7.7
CN(C)CC(=O)N[C@@H]1CC[C@@H](CC(=O)O)O[C@H]1CO | x | 3.4 | x | x | 2.0 | x
Cc1ccccc1S(=O)(=O)N1C[C@@H](O)COC[C@@H]2O[C@H](CC(=O)O)CC[C@H]21 | x | -1.9 | x | x | -1.6 | x
COc1cnc(-c2ccccn2)nc1N(C)C | -6.1 | -2.3 | 5.1 | -0.4 | 14.4 | 72.7*
COc1ccc(CCNC(=O)c2cccc3ccccc23)cc1OC | 1.9 | 2.7 | -4.2 | -0.8 | -0.9 | -1.9
CCC1(C)CC2(CCCN(CCC(O)(c3ccccc3)c3ccccc3)C2)CCO1 (centres undefined) | -0.8 | -5.4 | -1.0 | -1.7 | -0.3 | x
Cc1cc(NS(=O)(=O)c2ccc(NC(=S)NC(=O)c3cccc(S(=O)(=O)N(C)C)c3)cc2)no1 | 1.8 | 3.8 | -4.4 | -2.7 | 2.3 | 52.2*
O=C(Nc1nc2n(n1)C(c1ccc(F)cc1)CC(c1ccccc1)N2)c1ccco1 (centres undefined) | -0.1 | -0.5 | -3.3 | -1.0 | -6.6 | 38.1*
C[C@@H]1CN([C@@H](C)CO)C(=O)c2cc(NC(=O)Nc3ccc(F)cc3)ccc2O[C@H]1CN(C)S(=O)(=O)c1cn(C)cn1 | x | 5.6 | x | x | 1.3 | x
CC(=O)Nc1ccc(C(=O)CN2C(=O)NC3(CCCCCC3)C2=O)c(F)c1 | 7.9 | -1.7 | -2.5 | -0.3 | 1.1 | 2.3
CCC(=O)n1nc(-c2ccc(OC)cc2)nc1NCc1cccs1 | -2.3 | 1.2 | 2.1 | -1.6 | 6.9 | -2.8
O=C(Nc1ccc(Br)cn1)c1ccc(COc2c(F)c(F)cc(F)c2F)o1 | 1.9 | 0.8 | -1.3 | 0.4 | -2.7 | 34.9*
O=C(O)CSc1cc(NS(=O)(=O)c2ccc(Br)cc2)c2ccccc2c1O | 2.3 | -0.5 | 11.4 | 42.3* | 4.0 | 13.4
CCC(=NCCc1ccc(OC)c(OC)c1)C1=C(O)CC(C)(C)CC1=O | -0.2 | 4.8 | 1.9 | -3.0 | 1.6 | -2.0
COc1ccc2c3c([nH]c2c1)[C@@H](CO)N(C(=O)C1CCCCC1)CC31CCN(S(C)(=O)=O)CC1 | x | 0.8 | x | x | -3.3 | x
COc1ccc(N2C(=O)CCC(C(=O)N3CCCCC3)C2c2ccc(OC)c(OC)c2)cc1 (centres undefined) | 2.9 | x | -8.9 | x | x | 13.2
Cc1ncc(CN2CCN(C3CCCC3)C(CCO)C2)s1 (centres undefined) | 3.3 | -0.7 | 7.9 | -0.1 | -2.7 | 81.6*
Cc1cc(NS(=O)(=O)c2c(C(=O)N3CCOCC3)c(C)n(C)c2C)ccc1Br | 0.0 | 3.5 | 8.4 | -0.6 | -0.4 | 77.6*
CCN1C(=O)[C@@H]2[C@@H](c3ccc(-c4ccc(Cl)c(Cl)c4)cc3)N3CCC[C@@]3(C(=O)OC)[C@@H]2C1=O | -0.1 | 2.7 | 8.2 | -1.0 | x | -2.9
CC(=O)n1cc(/C=N/NC(=O)c2ccccc2Cl)c2ccccc21 | -0.7 | x | -11.2 | -1.2 | x | 68.2*
O=S(=O)(Cc1ccccc1)NCC[C@@H]1CC[C@H](NS(=O)(=O)c2ccccc2)[C@H](CO)O1 | x | -5.2 | x | x | -2.7 | x
